Most compounds without a hit are left out; they make up all but 2.5% or so of the library.
PG9 Ab binder: binders of HIV-1 gp120 antibody PG9, primary screen, biochemical, TR-FRET. inhibition, % at 6.7 µM. AID 624416, 2012. TR-FRET gp120-PG9 antibody binding. hit rate 0.43% among 360,000; in the data active = inhibition above about 8.5%
MC4R barr agon: MC4R agonists recruiting beta-arrestin, primary screen, cell-based, luminescence, agonist arm of biased-ligand search. U2OS MC4R beta-arrestin complementation; percent of melanotan II response, DMSO zero. hit rate 0.98% among 360,000. activation, % at 8.9 µM. Melanocortin receptor 4 (Homo sapiens), P32245;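 active = activation above a per-plate cutoff, the mean activation of sample wells on that plate plus 3 SD, cut at about 8% in these data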
NTR1 agonist: agonists of human NTR1, primary screen, imaging, U2OS cells, beta-arrestin-GFP, high content. hit rate 0.17% among 330,000. activation, % at 20 µM. AID 493036, 2011. NTR1-U2OS beta-arrestin-GFP spot imaging, agonist mode;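 active = activation at or above 40% of the spot to cytoplasm intensity ratio, with at least 20 cells analyzed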;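 also: 0% = DMSO without peptide and 100% = 100 nM NTR1 peptide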
Target sequence (P30989 whole entry, looked up): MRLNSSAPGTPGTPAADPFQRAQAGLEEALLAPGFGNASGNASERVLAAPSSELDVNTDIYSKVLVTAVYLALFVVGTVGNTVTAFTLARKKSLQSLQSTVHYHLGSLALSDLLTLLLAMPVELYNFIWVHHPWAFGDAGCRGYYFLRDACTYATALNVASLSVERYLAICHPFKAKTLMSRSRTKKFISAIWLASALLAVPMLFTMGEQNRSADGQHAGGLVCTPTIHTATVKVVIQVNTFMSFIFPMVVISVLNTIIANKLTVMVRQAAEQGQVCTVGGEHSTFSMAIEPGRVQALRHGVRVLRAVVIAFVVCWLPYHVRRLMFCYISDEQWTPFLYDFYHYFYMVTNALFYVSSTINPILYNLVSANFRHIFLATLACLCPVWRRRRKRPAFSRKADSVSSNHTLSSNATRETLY
NR1D1 modulator: modulators of Rev-erb alpha DNA binding, primary screen, biochemical, FITC-DNA, fluorescence polarization, uHTS. Nuclear receptor subfamily 1 group D member 1 (Homo sapiens), P20393. Rev-erbα–FITC-DNA binding, 90 min. activity, % at 10 µM. hit rate 0.79% among 370,000. AID 1259318, 2017;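 active = activity above about 14%, limit read from the data; passing the limit was not always enough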;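 also: 0% = DMSO wells with 35 nM protein and 100% = DMSO wells with 750 nM protein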
MC4R antag cAMP: MC4R antagonists of cAMP signaling, primary screen, cell-based, TR-FRET, antagonist arm of biased-ligand search. Melanocortin receptor 4 (Homo sapiens), P32245. MC4R-expressing cells, MTII-stimulated cAMP, LANCE TR-FRET. inhibition, % at 6.5 µM. hit rate 0.48% among 360,000. AID 540295, 2011;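 active = inhibition above its plate's cutoff, the mean of tested wells on that plate plus 3 SD, cut at about 29% in these data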;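 also: 0% = Melanotan II alone and 100% = Melanotan II plus saturating MCL0020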
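Material: human MC4R-expressing U2OS cells. Probe or stimulus: Melanotan II challenge. Dosing: 6.5 µM single dose. Times: 30-min compound, 1-h challenge, 1-h detection, room temperature. Technique: TR-FRET with Eu-cAMP and labeled anti-cAMP, 671 nm. Replication: singlicate.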
cAMP nonselect: nonselective cAMP signaling inhibitors, parental cells, counter-screen for MC4R biased antagonist project, cell-based, TR-FRET, U2OS, forskolin, triplicate; inhibition, % at 6.5 µM; LANCE TR-FRET; hit rate 26% among 1,600; shares compounds with MC4R antag cAMP;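 active = mean inhibition over triplicates above the low-control well mean plus 3 SD, set per campaign, cut at about 13% in these data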;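 also: signal is single emission at 671 nm which falls as cellular cAMP rises; 0% = forskolin-stimulated wells and 100% = buffer without forskolin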
MC4R antag conf: MC4R cAMP antagonists, retest, confirmation, cell-based, TR-FRET; inhibition, % at 6.5 µM; shares compounds with MC4R antag cAMP; MC4R-expressing cells, MTII-stimulated cAMP; hit rate 27% among 1,600; AID 602195, 2012; in the data active = inhibition above about 29%;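 also: 0% = agonist stimulated wells alone and 100% = agonist stimulated wells plus saturating reference antagonist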
Active calls of the source: *; . = no result shown.

SMILES	PG9 Ab binder	MC4R barr agon	NTR1 agonist	NR1D1 modulator	MC4R antag cAMP	cAMP nonselect	MC4R antag conf
CCOc1ccc(CCNC(=O)c2cc3sccc3n2Cc2cccc(C)c2)cc1OCC	.	.	.	-5.6	.	.	.
COc1ccc(-c2noc(COc3ccc(C)c(C)c3)n2)cc1OC	1.1	-0.1	-0.8	-1.9	2.7	.	.
Cc1nc(=O)c(-c2ccccc2)c(C)n1-c1ccccc1	-2.3	1.8	1.7	-0.8	30.9*	-6.4	-2.9
COc1cccc2cc(C(=O)C3=C(O)C(=O)N(CCN4CCOCC4)C3c3ccc(Cl)cc3)oc12 (stereo unspecified)	1.3	0.1	1.2	3.3	6.8	.	.
COc1ccccc1NC(=O)OC1CC2CC1[C@H]1CCCCN1[C@H]2Cc1ccccc1 (stereo partly specified)	.	.	.	0.7	.	.	.
O=C(CSc1ccccn1)N1CCOCC1	0.3	1.0	-1.3	-0.4	29.4*	0.1	-3.3
O=C(CNS(=O)(=O)c1ccc2ccccc2c1)OCC(=O)c1ccc(Br)s1	2.8	5.3	0.6	5.5	46.9*	23.4*	42.6*
O=C(Nc1ccccc1C(=O)N1CCCC1)c1ccc(Cl)c([N+](=O)[O-])c1	-3.9	1.6	-0.6	-3.9	36.3*	4.7	25.2
CSCCC(NC(=O)c1ccc([N+](=O)[O-])cc1Cl)C(=O)OCC(=O)C12CC3CC(CC(C3)C1)C2 (stereo unspecified)	-2.1	1.9	4.4	7.8	33.1*	-3.2	1.8
CC(C)NC(=O)C1CCN(C(=O)c2cc3sccc3n2Cc2ccc(F)cc2)CC1	.	0.7	1.6	.	32.2*	2.5	5.7
CSCCC(NC(=O)c1ccc([N+](=O)[O-])cc1Cl)C(=O)OC(C)C(=O)NCc1ccco1 (stereo unspecified)	1.2	-2.1	2.6	2.4	28.7*	8.5	18.4
C=C1CC2(OC1=O)c1ccccc1CCc1ccccc12	0.7	-2.2	.	-1.1	31.6*	38.6*	24.2
O=S(=O)(Nc1cc(Sc2ncn[nH]2)c(O)c2ccccc12)c1ccccc1	-4.2	-1.8	-2.3	-4.2	52.8*	10.5	7.9
Cc1ccc(/C=C2/Sc3ccc(C(=O)N4CCN(C)CC4)cc3NC2=O)cc1	-1.9	0.7	2.1	-19.5	13.2	.	.
O=C(NC1CC1c1ccccc1)N1CCC(c2nc3ccc(Cl)cc3[nH]2)CC1 (stereo unspecified)	.	.	.	-6.7	.	.	.
OCCN1CCN(c2cc(C(F)(F)F)nc3c(F)cccc23)CC1	-1.2	-2.5	2.0	2.5	29.6*	-2.3	5.0
O=C(Nc1nnc(COc2ccc(Cl)cc2)s1)c1ccc([N+](=O)[O-])cc1	-2.0	-0.7	-1.3	-13.6	-2.0	.	.
CN1OC[C@@H]2CN(CC3CCCCC3)[C@H](c3ccc(-c4ccc(C#N)cc4)cc3)C[C@@H]21	1.9	.	.	4.8	.	.	.
O=C(CCl)N=c1sccn1Cc1cccc2ccccc12	1.7	6.8	.	7.0	14.1	.	.
O=C(CN(CCc1ccccc1)S(=O)(=O)c1ccc(F)cc1)N1CCOCC1	.	.	.	-2.1	.	.	.
Cc1c(C(=O)NCCSCc2ccco2)cccc1[N+](=O)[O-]	-2.4	-1.6	-1.8	-0.3	16.1	.	.
ClCC1NCC(c2ccccc2Cl)c2c1[nH]c1ccccc21 (stereo unspecified)	0.2	2.9	-0.1	3.0	36.5*	2.0	2.7
O=C1c2ccccc2C(=O)N1Cc1ccco1	3.2	-1.8	2.0	0.8	10.8	.	.
COc1ccccc1NC(=O)NC1CCS(=O)(=O)C1 (stereo unspecified)	-1.3	-1.2	0.0	-9.7	33.7*	1.7	5.5
O=C(Nc1nc2ncccn2c1-c1ccccc1)c1ccc(F)cc1	.	.	.	2.2	.	.	.
SMILES	PG9 Ab binder	MC4R barr agon	NTR1 agonist	NR1D1 modulator	MC4R antag cAMP	cAMP nonselect	MC4R antag conf
O=C1/C(=C/c2ccc(O)cc2)SC(=S)N1Cc1cccnc1	-1.7	-2.4	1.3	-9.4	-3.4	.	.
CCOc1ccc(NC(=O)CCN2C(=O)c3cccc([N+](=O)[O-])c3C2=O)cc1	-0.3	0.8	0.9	-2.4	32.9*	10.4	17.6
CC(=O)Nc1ccc(-c2csc(NC(=O)C3CC(=O)N(c4ccc5c(c4)OCCO5)C3)n2)cc1 (stereo unspecified)	-0.5	1.0	1.3	6.4	34.6*	2.1	0.8
CC(=O)NC(=S)Nc1ccc(NC(=O)c2cccs2)cc1	-2.1	-0.6	2.5	-2.4	9.0	.	.
Cc1ccc(S(=O)(=O)C=CS(=O)(=O)c2ccc(C)cc2)cc1	0.1	-4.6	.	-2.9	41.6*	8.9	-4.0
Cc1cccc(OCC(C)CN2CCC(C(O)(c3ccccc3)c3ccccc3)CC2)c1 (stereo unspecified)	.	.	.	0.4	.	.	.
Cc1noc(NS(=O)(=O)c2ccc(N/C=C\C(=O)c3ccncc3)cc2)c1C	1.1	-1.7	0.5	-0.4	2.2	.	.
C[C@H](CO)N1C[C@H](C)[C@@H](CN(C)C(=O)Nc2ccc3c(c2)OCO3)Oc2c(NC(=O)Nc3ccc(C(F)(F)F)cc3)cccc2C1=O	-1.0	-0.5	12.3	-4.0	55.6*	-1.8	30.0*
O=C(OCc1cc2ccccc2[nH]c1=O)c1ccccn1	-1.3	-0.7	1.7	3.1	8.7	.	.
COC(=O)[C@]12C[C@H](CC(=O)N3CCC(c4ccccc4)CC3)C(=O)N(Cc3ccc(Cl)cc3Cl)C1=C[C@H](COCc1ccccc1)O[C@@H]2C	.	.	.	-2.4	.	.	.
Cc1ccc2c(c1)NC(=O)CC(c1ccccc1)=N2	0.9	-2.5	-0.5	-4.7	3.2	.	.
Cc1c(C(=O)NCCSCc2ccccc2)cccc1[N+](=O)[O-]	2.5	0.3	0.5	-1.6	35.1*	2.6	-4.7
CC[C@H](CCC(=O)N(c1ccccc1)c1ccccc1)C1CC1	.	.	.	-2.2	.	.	.
Cc1ccnn1CCC(=O)N1CCCC(CCC(=O)NCc2ccccc2F)C1 (stereo unspecified)	-1.4	0.6	0.5	-2.5	29.2*	-0.2	3.3
Cc1ccc(-n2c(=O)[nH]c3c(oc4ccccc43)c2=O)cc1	-1.6	-1.2	0.1	1.3	18.2	.	.
CC(C)c1ccc(NC(=O)CSc2nc3ccsc3c(=O)n2CCC(=O)O)cc1	-1.3	0.7	0.0	-0.5	35.1*	2.4	3.6

Source: PubChem (several laboratories)
